Columns and labels:
[1] = Safety and tolerability, capsule and tablet multiple ascending dose study; type: in vivo, human
Procedure, shortened: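 Double-blind study; 12 per cohort randomized 3:1 to ALZ-801 or placebo. Cohort A fasted capsule: 171 mg once on day 1, twice daily days 2–7, then 256.5 mg days 8–14. Cohort D tablet 265 mg, ages 60–75, fed 30 min pre-dose: once day 1, twice daily days 2–6, once day 7. AEs recorded until follow-up call and coded by MedDRA v18.1.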

[2] = Urine drug recovery, renal clearance and estimate of oral bioavailability; type: in vivo, human; conditions: Cohort D, 24-h urine; for CL renal: both, human, urine and plasma, oral, 265 mg, CLr, mean ± SD
Procedure, shortened: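 Cohort D: 265 mg immediate-release tablet in the fed state (meal 30 min pre-dose), once on day 1, twice daily days 2–6, once on day 7. Urine was collected over 24 h on days 1 and 7 and assayed by LC-MS (LLOQ 30 ng/mL ALZ-801, 100 ng/mL tramiprosate). Renal clearance was calculated as Ae divided by plasma AUC24.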

[3] = Phase I multiple ascending dose study of ALZ-801 capsule and tablet; type: in vivo, human; conditions: plasma; for Tmax / half-life / AUC / Cmax: both, human, oral; for half-life: t ½; for Cmax: C max; for lower C max for 265 mg tablet than 256.5 mg capsule: fed state
[4] = Single-dose ALZ-801 immediate-release tablet PK and food effect study; type: in vivo, human; conditions: plasma; for Cmax: C max
[5] = Bridging clinical dose analysis and projection of brain drug exposure; set-up: species or system human; conditions: for projected plasma tramiprosate AUC12: oral ALZ-801 265 mg twice daily, steady state
Procedure, shortened: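 Projected from human plasma tramiprosate AUC after oral tablet: linear regression of steady-state dose vs AUC for 205 and 342 mg fed, with accumulation factor from Study 2 day 7/day 1 and modelled Study 3 data. Benchmark was the plasma AUC12 of the earlier 150 mg twice-daily tramiprosate trial. Brain exposure scaled by rodent brain/plasma ratio (14C-tramiprosate, single and steady-state).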

Aβ oligomers = conditions: 1000-fold excess of tramiprosate, IMS-MS; cited from earlier work
OAT3 = biological target: T1, OAT3 (Homo sapiens, UniProt Q8TCC7); assay: Effect on renal transporters; type: in vitro ADME; conditions: concentrations up to 100 mM; data on file
T1 sequence (Q8TCC7 1-542): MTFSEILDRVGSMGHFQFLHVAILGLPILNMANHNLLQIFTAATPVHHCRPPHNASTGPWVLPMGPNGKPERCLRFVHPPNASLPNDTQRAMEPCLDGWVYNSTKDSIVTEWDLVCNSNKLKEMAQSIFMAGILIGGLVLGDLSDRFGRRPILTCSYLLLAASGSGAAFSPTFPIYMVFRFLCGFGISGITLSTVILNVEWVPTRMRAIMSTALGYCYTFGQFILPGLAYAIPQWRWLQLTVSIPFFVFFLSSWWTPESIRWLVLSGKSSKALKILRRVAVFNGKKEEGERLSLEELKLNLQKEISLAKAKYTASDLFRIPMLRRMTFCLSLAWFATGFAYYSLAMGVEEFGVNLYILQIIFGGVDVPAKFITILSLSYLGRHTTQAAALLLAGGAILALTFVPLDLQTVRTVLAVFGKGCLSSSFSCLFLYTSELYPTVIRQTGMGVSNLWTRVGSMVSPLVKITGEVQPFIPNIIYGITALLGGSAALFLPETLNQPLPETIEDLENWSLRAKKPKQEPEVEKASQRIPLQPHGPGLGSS

[6] = test system: brain amyloid plaque load; conditions: chronic oral treatment, TgCRND8 mice; cited from earlier work
[7] = Phase I single ascending dose study of ALZ-801 loose-filled capsule; type: in vivo, human; conditions: both, human, plasma, oral, 100 mg, Plasma tramiprosate t ½, mean ± SD
Procedure, shortened: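 Single fasted oral loose-filled capsules; 172 mg in 36 healthy subjects over 50 y (parallel, randomized 1:1:1), 300 mg in 15 subjects over 50 y. Plasma sampled over 48 h into K3 EDTA on ice, spun 2000g 10 min 4 °C, stored at or below −20 °C. LC-MS assay; non-compartmental analysis; Tmax as median (range).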

[8] = Part 1: Cohort A, 171 and 256.5 mg capsule, fasted
[9] = Part 1: Cohort B, 256.5 and 340 mg capsule, fasted
[10] = Part 1: Cohort C, 256.5 and 340 mg capsule, fed
[11] = Part 2: Cohort D, 265 mg tablet, fed
[12] = Week 1, Cohort A 171 mg bid, capsule, fasted
[13] = Week 1, Cohort B 256.5 mg bid, capsule, fasted
[14] = Week 1, Cohort C 256.5 mg bid, capsule, fed
[15] = Week 1, Cohort D 265 mg bid, tablet, fed
[16] = Week 2, Cohort A 256.5 mg qd, capsule, fasted
[17] = Week 2, Cohort B 340 mg qd, capsule, fasted
[18] = Week 2, Cohort C 340 mg bid, capsule, fed
[19] = 265 mg, AUC12, plasma, Day 1, fed, ALZ-801 tablet 265 mg (Cohort D), mean ± SD
[20] = 265 mg, AUC12, plasma, Day 7, fed, ALZ-801 tablet 265 mg twice daily (Cohort D), mean ± SD
[21] = 265 mg, AUC24, plasma, Day 1, fed, ALZ-801 tablet 265 mg (Cohort D), mean ± SD
[22] = 265 mg, AUC24, plasma, Day 7, fed, ALZ-801 tablet 265 mg twice daily (Cohort D), mean ± SD
[23] = 265 mg, Day 1, fed, ALZ-801 tablet 265 mg (Cohort D), mean ± SD
[24] = 265 mg, T max, Day 1, fed, ALZ-801 tablet 265 mg (Cohort D), mean ± SD
[25] = 265 mg, T max, Day 7, fed, ALZ-801 tablet 265 mg twice daily (Cohort D), mean ± SD
[26] = 265 mg, Day 7, fed, ALZ-801 tablet 265 mg twice daily (Cohort D), mean ± SD
[27] = 256.5 mg ALZ-801 capsules, day 1
[28] = repeated 256.5 mg ALZ-801 capsules, day 7
[29] = day 7 vs day 1, 171 and 256.5 mg capsules, fasted
[30] = 205 mg ALZ-801 tablets fed (Regimen C) vs fasted

## CC(C)[C@H](N)C(=O)NCCCS(=O)(=O)O [ALZ-801, 3-(L-valyl) amino-1-propanesulfonic acid]
[1]; 265 mg twice daily, fed state
  incidence of TEAEs: equivalent to placebo
[1]; ALZ-801 dosing in the fasting state
  total number of TEAEs: 65
[1]; [8]
  No. of deaths (all causes): 0
  No. of deaths resulting from AEs: 0
  Subjects affected by SAE/exposed: 0/9
[1]; [9]
  No. of deaths (all causes): 0
  No. of deaths resulting from AEs: 0
  Subjects affected by SAE/exposed: 0/9
[1]; [10]
  No. of deaths (all causes): 0
  No. of deaths resulting from AEs: 0
  Subjects affected by SAE/exposed: 0/9
[1]; [11]
  No. of deaths (all causes): 0
  No. of deaths resulting from AEs: 0
  Subjects affected by SAE/exposed: 0/9
[1]; [12]
  TEAEs: Nausea: 3 (33.3) cases (%)
  TEAEs: Vomiting: 0 cases (%)
[1]; [13]
  TEAEs: Nausea: 4 (44.4) cases (%)
  TEAEs: Vomiting: 2 (22.2) cases (%)
[1]; [14]
  TEAEs: Nausea: 5 (55.6) cases (%)
  TEAEs: Vomiting: 2 (22.2) cases (%)
[1]; [15]
  TEAEs: Nausea: 3 (33.3) cases (%)
  TEAEs: Vomiting: 1 (11.1) cases (%)
[1]; [16]
  TEAEs: Nausea: 3 (33.3) cases (%)
  TEAEs: Vomiting: 0 cases (%)
[1]; [17]
  TEAEs: Nausea: 0 cases (%)
  TEAEs: Vomiting: 2 (22.2) cases (%)
[1]; [18]
  TEAEs: Nausea: 0 cases (%)
  TEAEs: Vomiting: 0 cases (%)
[1]; doses of up to 340 mg twice daily
  tolerability: well tolerated
[2]; Day 1, ALZ-801 tablet 265 mg
  Mean Ae: 22.5 mg
  CL renal: 36.4 ± 10.7 mL/min
[2]; Day 7, ALZ-801 tablet 265 mg
  Mean Ae: 24.1 mg
  CL renal: 35.9 ± 19.9 mL/min
[3]; 256.5 mg, T max, ALZ-801 capsule 171 and 256.5 mg, day 1, fasted
  Tmax: 0.5 h
[3]; 256.5 mg, Tmax, Cohort C, capsule, fed, 256.5 mg QD, Day 1, median (range)
  Tmax: ~1 h
[3]; 256.5 mg, ALZ-801 capsule 171 and 256.5 mg, day 1, fasted
  half-life: ~1 h
[3]; [19]
  AUC: 10300 ng·h/mL
[3]; [20]
  AUC: 11200 ng·h/mL
[3]; [21]
  AUC: 10300 ng·h/mL
[3]; [22]
  AUC: 11200 ng·h/mL
[3]; [23]
  Cmax: 4960 ± 2650 ng/mL
  half-life: 1.05 ± 0.16 h
[3]; [24]
  Tmax: 2.45 ± 0.848 h
[3]; [25]
  Tmax: 2.11 ± 0.553 h
[3]; [26]
  half-life: 1.11 ± 0.263 h
[3]; 340 mg, T max, day 14, dosing in the fasted state
  Tmax: ~0.5 h
[3]; irrespective of dosing regimen and day
  half-life: ~1 h
[3]; [27]
  lower C max in fed than fasted state: 25%
[3]; day 1
  lower C max for 265 mg tablet than 256.5 mg capsule: 22%
[3]; [28]
  lower C max in fed than fasted state: 30%
[4]; human, oral
  half-life: < 1 h
[4]; human, oral, 171 mg
  Tmax: 1 h
[4]; human, oral, 205 mg
  Tmax: 0.5 h

## NCCCS(=O)(=O)O [tramiprosate, 3-amino-1-propanesulfonic acid]
[2]; Day 1, ALZ-801 tablet 265 mg
  Mean Ae: 44.0 mg
  CL renal: 201 ± 48.2 mL/min
[2]; Day 7, ALZ-801 tablet 265 mg
  Mean Ae: 58.4 mg
  CL renal: 194 ± 85.1 mL/min
[5]; fasted
  projected plasma tramiprosate AUC12: approximately 4844 ng/mL h
[5]; fasted and fed combined
  projected plasma tramiprosate AUC12: ~4502 ng·h/mL
[5]; fed
  projected plasma tramiprosate AUC12: ~4360 ng·h/mL
[5]; projected steady state, ALZ-801 tablet 265 mg twice daily, humans, 14C method
  Projected brain average concentration (C ss,av): approximately 550 nM
[5]; rodent, 14C method, projected after steady-state dosing
  brain:plasma ratio (brain penetration), steady state: ~ 40%
Aβ oligomers
  formation of Aβ oligomers: completely abrogated
[3]; [19]
  AUC: 3300 ± 608 ng·h/mL
[3]; [20]
  AUC: 4100 ± 687 ng·h/mL
[3]; [21]
  AUC: 3650 ± 670 ng·h/mL
[3]; [22]
  AUC: 5020 ± 859 ng·h/mL
[3]; [23]
  Cmax: 759 ± 163 ng/mL
  half-life: 8.94 ± 1.35 h
[3]; [26]
  Cmax: 865 ± 172 ng/mL
  half-life: 36.1 ± 4.15 h
[3]; [24]
  Tmax: 3.56 ± 0.88 h
[3]; [25]
  Tmax: 2.9 ± 0.603 h
[3]; [27]
  lower C max in fed than fasted state: approximately 13%
[3]; [29]
  accumulation ratio AUC12: 1.3
  accumulation ratio C max: 1.2
[3]; day 1
  lower C max for 265 mg tablet than 256.5 mg capsule: approximately 12%
[3]; fed, day 7
  lower C max for 265 mg tablets than 256.5 mg capsules: 11%
[3]; [28]
  lower C max in fed than fasted state: ~18%
OAT3
  effect on renal transporter: no effect
[6]
  reduction in brain amyloid plaque load: ~ 30%
[4]; human, oral, 171 mg
  half-life: 12.9 h
[4]; human, oral, 205 mg
  Tmax: 1.5 h
  half-life: 16.5 h
[4]; human, oral, 205 mg, AUCt, 205 mg ALZ-801 tablets, fed (Regimen C)
  AUC(0-t): 2990 ng·h/mL
[4]; human, oral, 205 mg, 205 mg ALZ-801 tablets, fed (Regimen C)
  Cmax: 638 ng/mL
[4]; human, oral, 342 mg, 342 mg ALZ-801 tablets, fed (Regimen D)
  Cmax: 978 ng/mL
[4]; [30]
  delay of T max with food: approximately 30 min
  reduced C max with food: 17%
[4]; 342 mg (Regimen D) vs 205 mg ALZ-801 tablets, fed
  fold increase in C max for 1.7-fold increase in dose: 1.5 fold
[4]; ALZ-801 tablet, fed and fasted states
  interindividual variability for exposure: 20–35%
[7]; after tramiprosate LF capsule 100 mg
  half-life: 5.9 ± 5.22 h
[7]; after tramiprosate MR tablet 100 mg
  half-life: 4.99 ± 2.66 h

From PMC5814546 (Clinical Pharmacokinetics, 2017)
